# Data from ChEMBL document CHEMBL2203263, “Discovery of a 4-Azetidinyl-1-thiazoyl-cyclohexane CCR2 Antagonist as a Development Candidate” (ACS Med Chem Lett, 2012).
# Active and inactive are the calls of the source. The calls are words filed in the database; no cut-off is given here.
# Legend:
# [1] = target: hERG (KCNH2) (Homo sapiens, UniProt Q12809); assay: Inhibition of human ERG expressed in HEK-293 cells assessed as K+-selective outward current at 3 uM at -80 mV holding potential after 5 mins by voltage patch-clamp method; type: cell-based, HEK293; conditions: HEK-293 cells expressing human ERG
# [2] = test system: Cavia porcellus; assay: Cardiotoxicity in anesthetized Hartley guinea pig assessed as prolongation of corrected QT interval up to cumulative dose of 10 mg/kg, iv by electrocardiographic analysis; type: toxicity, organism-based; set-up: dose 10 mg/kg, route intravenous; conditions: in vivo
# Method in brief: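 Anesthetized guinea pigs received cumulative i.v. doses of 0.1, 0.3, 1, 3 and 10 mg/kg, each as a 5 min infusion at 0, 20, 40, 60 and 80 min. QTc was recorded at each time point as percent change from each animal's baseline. Mean ± SEM, n = 3.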
# [3] = target: Voltage-gated inwardly rectifying potassium channel KCNH2 (Homo sapiens, UniProt Q12809); assay: Displacement of [3H]-astemizole from human ERG expressed in HEK293 cells after 1 hr by scintillation counting analysis; type: cell-based
# [4] = Plasma concentration in Hartley guinea pig up to cumulative dose of 10 mg/kg, iv by LC-MS-MS analysis; type: ADME, organism-based, Cavia porcellus; set-up: dose 10 mg/kg, route intravenous; conditions: in vivo
# Method in brief: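 Plasma drug level was taken from the anesthetized guinea pig QTc study. Dosing was cumulative i.v. (0.1, 0.3, 1, 3, 10 mg/kg), each dose a 5 min infusion at 20 min intervals, up to 10 mg/kg.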
# [5] = test system: Canis familiaris; assay: Cardiotoxicity in anesthetized dog assessed as effect on ECG morphology up to 10 mg/kg, iv; type: toxicity, organism-based, Canis lupus familiaris; set-up: dose 10 mg/kg, route intravenous; conditions: in vivo
# [6] = target: T1, C-C chemokine receptor type 3 (Homo sapiens) (UniProt P51677); assay: Binding affinity against CCR3 at 25 uM
# T1 sequence (whole entry): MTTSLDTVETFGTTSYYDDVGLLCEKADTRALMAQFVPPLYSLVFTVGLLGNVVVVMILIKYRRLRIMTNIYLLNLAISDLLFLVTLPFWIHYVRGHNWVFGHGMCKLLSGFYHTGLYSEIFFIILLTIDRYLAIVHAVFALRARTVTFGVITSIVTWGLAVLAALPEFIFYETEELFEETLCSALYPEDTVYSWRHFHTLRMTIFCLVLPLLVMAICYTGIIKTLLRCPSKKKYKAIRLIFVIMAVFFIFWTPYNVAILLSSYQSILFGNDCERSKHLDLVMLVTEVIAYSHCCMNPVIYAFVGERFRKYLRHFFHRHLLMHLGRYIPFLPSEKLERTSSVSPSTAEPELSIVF
# [7] = target: C-C chemokine receptor type 5 (Homo sapiens) (UniProt P51681); assay: Binding affinity against CCR5 at 25 uM
# [8] = Cmax in rat at 10 mg/kg, po by LC-MS-MS analysis; type: ADME, organism-based; set-up: dose 10 mg/kg, route oral; conditions: in vivo
# [9] = Cmax in dog at 6.7 mg/kg, po by LC-MS-MS analysis; type: ADME, organism-based, Canis lupus familiaris; set-up: dose 6.7 mg/kg, route oral; conditions: in vivo
# Method in brief: (§1)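 Single oral dose of 6.7 mg/kg given to dogs as a suspension/solution in 0.5% methocel vehicle. AUC was taken to the last sampled time point.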
# [10] = AUC (last) in rat at 10 mg/kg, po by LC-MS-MS analysis; type: ADME, organism-based; set-up: time 0 - last, dose 10 mg/kg, route oral; conditions: plasma
# [11] = target: T2, C-C chemokine receptor type 4 (Homo sapiens) (UniProt P51679); assay: Binding affinity against CCR4 at 25 uM
# T2 sequence (whole entry): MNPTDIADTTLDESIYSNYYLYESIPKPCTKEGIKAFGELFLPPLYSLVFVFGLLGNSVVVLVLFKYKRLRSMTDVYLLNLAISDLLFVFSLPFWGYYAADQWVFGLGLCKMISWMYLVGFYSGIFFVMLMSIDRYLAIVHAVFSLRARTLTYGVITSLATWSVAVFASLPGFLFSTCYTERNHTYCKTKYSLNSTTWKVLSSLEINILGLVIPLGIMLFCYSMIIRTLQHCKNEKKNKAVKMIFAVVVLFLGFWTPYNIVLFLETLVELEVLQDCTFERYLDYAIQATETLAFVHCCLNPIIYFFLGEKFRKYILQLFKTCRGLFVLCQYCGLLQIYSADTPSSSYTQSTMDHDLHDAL
# [12] = AUC (last) in dog at 6.7 mg/kg, po by LC-MS-MS analysis; type: ADME, organism-based, Canis lupus familiaris; set-up: time 0 - last, dose 6.7 mg/kg, route oral; conditions: plasma; method in brief: as §1
# [13] = target: T3, C-X-C chemokine receptor type 2 (Homo sapiens) (UniProt P25025); assay: Binding affinity against CXCR2 at 25 uM
# T3 sequence (whole entry): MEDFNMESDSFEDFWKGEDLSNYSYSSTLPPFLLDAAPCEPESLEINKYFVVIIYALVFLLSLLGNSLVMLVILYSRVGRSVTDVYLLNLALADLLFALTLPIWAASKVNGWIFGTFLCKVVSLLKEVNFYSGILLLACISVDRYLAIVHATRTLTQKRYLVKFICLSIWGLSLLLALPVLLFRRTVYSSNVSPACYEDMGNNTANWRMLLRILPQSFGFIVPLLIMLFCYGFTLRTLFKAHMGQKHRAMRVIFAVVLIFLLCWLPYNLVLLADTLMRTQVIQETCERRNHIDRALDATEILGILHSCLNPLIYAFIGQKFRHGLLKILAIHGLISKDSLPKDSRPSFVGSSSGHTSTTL
# [14] = test system: Mus musculus; assay: Antiasthamatic activity in ovalbumin-sensitized mouse model assessed as inhibition of airway eosinophil infiltration at 10 mg/kg, po bid; type: functional
# [15] = target: C-X-C chemokine receptor type 4 (Homo sapiens) (UniProt P61073); assay: Binding affinity against CXCR4 at 25 uM
# [16] = Cmax in monkey at 7.2 mg/kg, po by LC-MS-MS analysis; type: ADME, organism-based, Macaca mulatta; set-up: dose 7.2 mg/kg, route oral; conditions: rhesus monkey, in vivo
# [17] = AUC (last) in monkey at 7.2 mg/kg, po by LC-MS-MS analysis; type: ADME, organism-based, Macaca mulatta; set-up: time 0 - last, dose 7.2 mg/kg, route oral; conditions: rhesus monkey, plasma
# [18] = target: T4, CX3C chemokine receptor 1 (Homo sapiens) (UniProt P49238); assay: Binding affinity against CX3CR1 at 25 uM
# T4 sequence (whole entry): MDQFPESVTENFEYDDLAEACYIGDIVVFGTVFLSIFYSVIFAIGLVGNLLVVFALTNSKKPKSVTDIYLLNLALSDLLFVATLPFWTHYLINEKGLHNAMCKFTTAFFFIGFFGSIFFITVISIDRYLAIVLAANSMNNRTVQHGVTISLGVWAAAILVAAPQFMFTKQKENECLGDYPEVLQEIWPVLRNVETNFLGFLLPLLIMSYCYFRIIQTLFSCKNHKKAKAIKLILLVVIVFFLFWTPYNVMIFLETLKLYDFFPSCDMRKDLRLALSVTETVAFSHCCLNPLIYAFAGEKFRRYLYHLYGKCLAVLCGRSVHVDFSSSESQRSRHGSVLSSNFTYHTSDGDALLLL
# [19] = Oral bioavailability in monkey at 7.2 mg/kg by LC-MS-MS analysis; type: ADME, organism-based, Macaca mulatta; conditions: rhesus monkey, in vivo
# [20] = Cmax in mouse at 10 mg/kg, po by LC-MS-MS analysis; type: ADME, organism-based; set-up: dose 10 mg/kg, route oral; conditions: in vivo
# [21] = AUC (last) in mouse at 10 mg/kg, po by LC-MS-MS analysis; type: ADME, organism-based; set-up: time 0 - last, dose 10 mg/kg, route oral; conditions: plasma
# [22] = target: T5, C-X-C chemokine receptor type 1 (Homo sapiens) (UniProt P25024); assay: Binding affinity against CXCR1 at 25 uM
# T5 sequence (whole entry): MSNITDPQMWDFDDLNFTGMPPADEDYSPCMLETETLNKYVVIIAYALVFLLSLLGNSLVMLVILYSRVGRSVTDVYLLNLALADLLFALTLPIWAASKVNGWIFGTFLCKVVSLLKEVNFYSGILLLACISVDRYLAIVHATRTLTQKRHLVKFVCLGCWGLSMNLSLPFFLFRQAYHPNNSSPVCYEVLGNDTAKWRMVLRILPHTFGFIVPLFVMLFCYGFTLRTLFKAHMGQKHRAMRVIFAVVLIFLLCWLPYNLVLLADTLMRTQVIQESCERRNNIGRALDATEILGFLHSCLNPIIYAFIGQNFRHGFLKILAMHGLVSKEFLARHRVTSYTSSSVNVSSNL
# [23] = target: T6, C-C chemokine receptor type 1 (Homo sapiens) (UniProt P32246); assay: Binding affinity against CCR1 at 25 uM
# T6 sequence (whole entry): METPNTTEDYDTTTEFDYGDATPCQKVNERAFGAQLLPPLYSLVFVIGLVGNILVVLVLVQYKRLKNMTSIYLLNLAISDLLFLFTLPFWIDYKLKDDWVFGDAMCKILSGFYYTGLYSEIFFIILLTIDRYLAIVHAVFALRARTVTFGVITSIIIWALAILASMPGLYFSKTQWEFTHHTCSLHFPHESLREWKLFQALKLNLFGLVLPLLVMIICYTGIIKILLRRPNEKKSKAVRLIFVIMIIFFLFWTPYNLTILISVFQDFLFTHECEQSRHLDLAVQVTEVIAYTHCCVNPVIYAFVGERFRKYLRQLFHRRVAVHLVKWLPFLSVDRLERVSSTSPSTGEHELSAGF
# [24] = test system: Canis familiaris; assay: Toxicity in anesthetized dog assessed as effect on cardiohemodynamic parameters up to 10 mg/kg, iv; type: organism-based, Canis lupus familiaris; set-up: dose 10 mg/kg, route intravenous; conditions: in vivo
# [25] = test system: Canis familiaris; assay: Toxicity in anesthetized dog assessed as effect on electrophysiological parameters up to 10 mg/kg, iv; type: organism-based, Canis lupus familiaris; set-up: dose 10 mg/kg, route intravenous; conditions: in vivo
# [26] = Oral bioavailability in rat at 10 mg/kg by LC-MS-MS analysis; type: ADME, organism-based; conditions: in vivo
# [27] = test system: Canis familiaris; assay: Toxicity in anesthetized dog assessed as effect on functional respiratory parameters up to 10 mg/kg, iv; type: organism-based, Canis lupus familiaris; set-up: dose 10 mg/kg, route intravenous; conditions: in vivo
# [28] = Oral bioavailability in dog at 6.7 mg/kg by LC-MS-MS analysis; type: ADME, organism-based, Canis lupus familiaris; conditions: in vivo; method in brief: as §1
# [29] = target: C-C chemokine receptor type 2 (Mus musculus, UniProt P51683); assay: Binding affinity to mouse CCR2
# [30] = Oral bioavailability in mouse at 10 mg/kg by LC-MS-MS analysis; type: ADME, organism-based; conditions: in vivo
# [31] = test system: Mus musculus; assay: Inhibition of thioglycollate-induced peritonitis in po dosed human CCR2 knock-in/murine CCR2 knockout mouse assessed as inhibition of leukocytes, monocytes/macrophages and T-lymphocytes influx in to peritoneal cavity administered as bid; type: functional
# Sequence of hERG (KCNH2) (Q12809 whole entry): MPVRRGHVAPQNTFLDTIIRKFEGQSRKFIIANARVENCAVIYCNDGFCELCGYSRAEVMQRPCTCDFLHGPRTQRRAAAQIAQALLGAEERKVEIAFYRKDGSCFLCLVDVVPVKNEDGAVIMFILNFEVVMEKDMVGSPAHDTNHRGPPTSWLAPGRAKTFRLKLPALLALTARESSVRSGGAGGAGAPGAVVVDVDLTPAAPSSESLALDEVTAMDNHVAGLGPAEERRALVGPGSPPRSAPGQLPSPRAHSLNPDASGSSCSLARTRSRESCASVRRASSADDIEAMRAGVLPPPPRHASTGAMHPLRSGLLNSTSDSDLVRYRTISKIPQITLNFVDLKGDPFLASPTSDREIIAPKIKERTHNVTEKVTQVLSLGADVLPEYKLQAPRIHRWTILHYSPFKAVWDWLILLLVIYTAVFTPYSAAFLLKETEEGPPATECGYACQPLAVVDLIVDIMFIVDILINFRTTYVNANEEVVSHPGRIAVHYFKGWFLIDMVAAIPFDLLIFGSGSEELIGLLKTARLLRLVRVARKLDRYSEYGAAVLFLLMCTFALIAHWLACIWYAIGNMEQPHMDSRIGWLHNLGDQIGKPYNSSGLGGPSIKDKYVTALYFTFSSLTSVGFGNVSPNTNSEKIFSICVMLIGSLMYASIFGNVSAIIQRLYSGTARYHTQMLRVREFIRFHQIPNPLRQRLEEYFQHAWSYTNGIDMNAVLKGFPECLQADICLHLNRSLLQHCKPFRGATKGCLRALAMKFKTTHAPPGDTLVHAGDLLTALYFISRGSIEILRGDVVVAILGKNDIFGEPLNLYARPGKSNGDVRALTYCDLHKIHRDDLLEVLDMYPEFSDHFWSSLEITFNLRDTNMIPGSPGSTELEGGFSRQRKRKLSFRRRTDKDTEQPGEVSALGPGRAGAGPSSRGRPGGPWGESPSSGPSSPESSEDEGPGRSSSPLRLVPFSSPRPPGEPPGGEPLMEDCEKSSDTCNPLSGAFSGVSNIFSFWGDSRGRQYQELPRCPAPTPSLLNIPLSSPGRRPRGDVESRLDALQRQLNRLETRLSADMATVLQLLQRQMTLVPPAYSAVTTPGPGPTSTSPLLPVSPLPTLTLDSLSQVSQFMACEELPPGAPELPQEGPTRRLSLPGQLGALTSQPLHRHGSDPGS
# Sequence of Voltage-gated inwardly rectifying potassium channel KCNH2 (Q12809 whole entry): as above
# Sequence of C-C chemokine receptor type 2 (P51683 whole entry): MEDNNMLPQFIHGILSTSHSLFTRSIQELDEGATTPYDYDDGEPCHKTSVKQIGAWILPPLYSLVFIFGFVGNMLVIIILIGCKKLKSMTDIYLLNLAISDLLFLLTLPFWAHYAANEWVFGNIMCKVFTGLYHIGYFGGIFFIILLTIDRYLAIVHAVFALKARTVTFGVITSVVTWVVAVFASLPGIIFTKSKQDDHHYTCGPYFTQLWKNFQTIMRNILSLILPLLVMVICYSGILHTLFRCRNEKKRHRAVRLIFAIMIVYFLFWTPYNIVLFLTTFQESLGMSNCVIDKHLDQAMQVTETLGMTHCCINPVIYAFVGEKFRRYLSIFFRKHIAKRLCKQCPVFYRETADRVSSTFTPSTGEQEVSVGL
# Sequence of C-C chemokine receptor type 5 (Homo sapiens) (P51681 whole entry, looked up): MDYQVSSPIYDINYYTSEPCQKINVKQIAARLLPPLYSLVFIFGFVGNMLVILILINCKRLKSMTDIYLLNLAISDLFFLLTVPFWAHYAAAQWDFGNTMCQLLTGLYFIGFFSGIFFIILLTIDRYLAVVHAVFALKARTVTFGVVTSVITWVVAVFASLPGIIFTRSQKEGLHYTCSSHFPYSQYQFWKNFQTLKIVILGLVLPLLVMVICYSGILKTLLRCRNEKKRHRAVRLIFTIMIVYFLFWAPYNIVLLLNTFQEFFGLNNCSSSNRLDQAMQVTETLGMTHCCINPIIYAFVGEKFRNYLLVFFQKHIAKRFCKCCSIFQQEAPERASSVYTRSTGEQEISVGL
# Sequence of C-X-C chemokine receptor type 4 (Homo sapiens) (P61073 whole entry): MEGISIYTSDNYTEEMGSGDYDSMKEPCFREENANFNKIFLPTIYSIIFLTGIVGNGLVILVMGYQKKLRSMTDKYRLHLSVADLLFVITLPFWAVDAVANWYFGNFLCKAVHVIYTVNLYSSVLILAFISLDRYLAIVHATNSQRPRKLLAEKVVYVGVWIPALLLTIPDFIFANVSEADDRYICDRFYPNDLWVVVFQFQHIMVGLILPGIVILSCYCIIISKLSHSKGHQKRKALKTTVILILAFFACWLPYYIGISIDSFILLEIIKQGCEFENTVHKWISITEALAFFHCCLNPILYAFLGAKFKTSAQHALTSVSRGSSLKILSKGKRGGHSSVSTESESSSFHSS
smiles,measurement,setting,value
CC(C)c1ncc([C@]2(O)CC[C@H](N3CC(NC(=O)CNC(=O)c4cccc(C(F)(F)F)c4)C3)CC2)s1,"inhibition at 5 min, 3 µM",[1],35%
same,Activity,[2],Non-toxic
same,IC50,[3],> 50 µM
same,concentration,[4],10 µM
CC(C)Oc1ncc([C@]2(O)CC[C@H](N3CC(NC(=O)CNC(=O)c4cccc(C(F)(F)F)c4)C3)CC2)s1,"inhibition at 5 min, 3 µM",[1],49%
same,Activity,[2],Non-toxic
same,IC50,[3],28 µM
same,concentration,[4],3 µM
CSc1ncc([C@]2(O)CC[C@H](N3CC(NC(=O)CNC(=O)c4cccc(C(F)(F)F)c4)C3)CC2)s1,"inhibition at 5 min, 3 µM",[1],77%
same,IC50,[3],6 µM
O=C(CNC(=O)c1cccc(C(F)(F)F)c1)NC1CN([C@H]2CC[C@@](O)(c3cncs3)CC2)C1 [JNJ-41443532],Activity,[5],Non-toxic
same,inhibition,[6],inactive
same,inhibition,[7],inactive
same,Cmax,[8],100 ng/mL
same,Cmax,[9],1620 ng/mL
same,AUC(0-t),[10],416 ng·h/mL
same,inhibition,[11],inactive
same,AUC(0-t),[12],5890 ng·h/mL
same,inhibition,[13],inactive
same,inhibition in vivo at 10 mg/kg,[14],89%
same,inhibition,[15],inactive
same,Cmax,[16],740 ng/mL
same,AUC(0-t),[17],3060 ng·h/mL
same,inhibition,[18],inactive
same,bioavailability,[19],25.4%
same,Cmax,[20],74 ng/mL
same,AUC(0-t),[21],204 ng·h/mL
same,inhibition,[22],inactive
same,Activity,[2],Non-toxic
same,inhibition,[23],inactive
same,Activity,[24],Non-toxic
same,Activity,[25],Non-toxic
same,bioavailability,[26],15.3%
same,Activity,[27],Non-toxic
same,bioavailability,[28],70.2%
same,Ki,[29],9.6 µM
same,bioavailability,[30],19%
same,concentration,[4],26 µM
same,ED50,[31],3 mg/kg
same,inhibition,[31],Dose-dependent effect
